For experiment [1], the system named is Clostridioides difficile. Put plainly: Inhibition of spore germination in Clostridium difficile R20291 assessed as inhibition of spore germination measured every minute for 2 hrs by absorbance based analysis. Format: functional, organism-based. As to conditions: R20291, 2 h. In short, it runs like this: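 Spores of strain R20291 diluted to OD580 1.0 in 100 mM sodium phosphate, pH 6.0, with 5 mg/mL sodium bicarbonate. Germinant is 6 mM taurocholate plus 12 mM glycine, with compound at various concentrations. OD580 is read every minute for 2 h and normalized to time zero. Value is fitted from percent germination versus log concentration.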

For experiment [2], the system named is Clostridioides difficile. Put plainly: Inhibition of spore germination in Clostridium difficile R20291 assessed as residual activity at 125 uM measured every minute for 2 hrs by absorbance based analysis relative to control. Format: functional. In short, it runs like this: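 Single-concentration screen of R20291 spores (OD580 1.0) in 100 mM sodium phosphate, pH 6.0, with 5 mg/mL bicarbonate and 2.5% DMSO. Compound at 125 μM final, in triplicate, with 6 mM taurocholate and 12 mM glycine. OD580 is read each minute for 2 h, normalized to time zero, and compared with untreated spores.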

`C[C@H](CCC(=O)N1CCc2ccccc21)[C@H]1CC[C@H]2[C@@H]3[C@H](O)C[C@@H]4C[C@H](O)CC[C@]4(C)[C@H]3C[C@H](O)[C@]12C`: in the experiment with Clostridioides difficile [1], the half-maximal inhibitory concentration (IC50) came out at 1 µM. Further, in the experiment with Clostridioides difficile [2], the Activity was determined as 4%.

Consider `C[C@H](CCC(=O)N1CCC(O)CC1)[C@H]1CC[C@H]2[C@@H]3[C@H](O)C[C@@H]4C[C@H](O)CC[C@]4(C)[C@H]3C[C@H](O)[C@]12C`, for which the Activity with Clostridioides difficile [2] stood at 88%.

Regarding `C[C@H](CCC(=O)N1CCc2c(Cl)cccc21)[C@H]1CC[C@H]2[C@@H]3[C@H](O)C[C@@H]4C[C@H](O)CC[C@]4(C)[C@H]3C[C@H](O)[C@]12C`, the Activity with Clostridioides difficile [2] is given as 95%. Same read-out and setting: as for `C[C@H](CCC(=O)N1CCc2ccccc2C1)[C@H]1CC[C@H]2[C@@H]3[C@H](O)C[C@@H]4C[C@H](O)CC[C@]4(C)[C@H]3C[C@H](O)[C@]12C`, the figure is 78%. Consider `C[C@H](CCC(=O)N1CCCc2ccccc21)[C@H]1CC[C@H]2[C@@H]3[C@H](O)C[C@@H]4C[C@H](O)CC[C@]4(C)[C@H]3C[C@H](O)[C@]12C`, for which the half-maximal inhibitory concentration (IC50) in the experiment with Clostridioides difficile [1] worked out at 22 µM. Further, the Activity in the experiment on Clostridioides difficile [2] is 17%. Taken in the same sequence, the figures for `C[C@H](CCC(=O)N1CCc2cc(F)ccc21)[C@H]1CC[C@H]2[C@@H]3[C@H](O)C[C@@H]4C[C@H](O)CC[C@]4(C)[C@H]3C[C@H](O)[C@]12C` were 0.4 µM and 5%. With `COc1ccc2c(c1)N(C(=O)CC[C@@H](C)[C@H]1CC[C@H]3[C@@H]4[C@H](O)C[C@@H]5C[C@H](O)CC[C@]5(C)[C@H]4C[C@H](O)[C@]13C)CC2`, the Activity in the experiment with Clostridioides difficile [2] amounted to 100%. Still for that read-out and setting: as for `C[C@H](CCC(=O)N1CCc2cc(Br)ccc21)[C@H]1CC[C@H]2[C@@H]3[C@H](O)C[C@@H]4C[C@H](O)CC[C@]4(C)[C@H]3C[C@H](O)[C@]12C`, the figure is 90%; as for `C[C@H](CCC(=O)N1CCc2cc(Br)ccc2C1)[C@H]1CC[C@H]2[C@@H]3[C@H](O)C[C@@H]4C[C@H](O)CC[C@]4(C)[C@H]3C[C@H](O)[C@]12C`, 100%; as for `C[C@H](CCC(=O)N1CCc2cc(Cl)ccc21)[C@H]1CC[C@H]2[C@@H]3[C@H](O)C[C@@H]4C[C@H](O)CC[C@]4(C)[C@H]3C[C@H](O)[C@]12C`, 70%. Same read-out and setting: as for `Cc1ccc2c(c1)CCN2C(=O)CC[C@@H](C)[C@H]1CC[C@H]2[C@@H]3[C@H](O)C[C@@H]4C[C@H](O)CC[C@]4(C)[C@H]3C[C@H](O)[C@]12C`, the figure is 100%. With `C[C@H](CCC(=O)N(C)c1ccccc1)[C@H]1CC[C@H]2[C@@H]3[C@H](O)C[C@@H]4C[C@H](O)CC[C@]4(C)[C@H]3C[C@H](O)[C@]12C`, the IC50 with Clostridioides difficile [1] came to 32 µM. Besides, in the experiment with Clostridioides difficile [2], the Activity turned out to be 31%. `Cc1ccc2c(c1)CCCN2C(=O)CC[C@@H](C)[C@H]1CC[C@H]2[C@@H]3[C@H](O)C[C@@H]4C[C@H](O)CC[C@]4(C)[C@H]3C[C@H](O)[C@]12C`: the Activity in the experiment with Clostridioides difficile [2] turned out to be 100%.

Consider `C[C@H](CCC(=O)N1CCCCC1)[C@H]1CC[C@H]2[C@@H]3[C@H](O)C[C@@H]4C[C@H](O)CC[C@]4(C)[C@H]3C[C@H](O)[C@]12C`, for which the IC50 in the experiment with Clostridioides difficile [1] is 37 µM. In addition, in the experiment with Clostridioides difficile [2], the Activity worked out at 15%. `COc1ccc2c(c1)CCN(C(=O)CC[C@@H](C)[C@H]1CC[C@H]3[C@@H]4[C@H](O)C[C@@H]5C[C@H](O)CC[C@]5(C)[C@H]4C[C@H](O)[C@]13C)C2`: in the experiment with Clostridioides difficile [2], the Activity is 100%. As for `CCN(CC)C(=O)CC[C@@H](C)[C@H]1CC[C@H]2[C@@H]3[C@H](O)C[C@@H]4C[C@H](O)CC[C@]4(C)[C@H]3C[C@H](O)[C@]12C`, the 50% inhibitory concentration (IC50) in the experiment on Clostridioides difficile [1] turned out to be 29 µM. The Activity with Clostridioides difficile [2] is 0.05%.

Take `C[C@H](CCC(=O)N1CCCC1)[C@H]1CC[C@H]2[C@@H]3[C@H](O)C[C@@H]4C[C@H](O)CC[C@]4(C)[C@H]3C[C@H](O)[C@]12C`: in the experiment with Clostridioides difficile [1], the half-maximal inhibitory concentration (IC50) amounted to 38 µM. The Activity with Clostridioides difficile [2] stood at 29%.

A word on the IC50: it is the point on the concentration scale where inhibition reaches its midpoint.

The values are drawn from ChEMBL document CHEMBL5634107, “The design, synthesis, and inhibition of Clostridioides difficile spore germination by acyclic and bicyclic tertiary amide analogs of cholate” (Eur J Med Chem, 2023).
